Measurements published in ChEMBL document CHEMBL1140194, “Convenient access to 1,3,4-trisubstituted pyrazoles carrying 5-nitrothiophene moiety via 1,3-dipolar cycloaddition of sydnones with acetylenic ketones and their antimicrobial evaluation” (2008).
Converted amounts (≈) assume the structure as drawn.

Tests used:
Format in all cases: functional
[1] = test system: Staphylococcus aureus; assay: Antimicrobial activity against Staphylococcus aureus ATCC 25923 after 16 to 18 hrs by serial dilution method
How it was run: (§1)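 Compounds were dissolved in dimethylformamide as stock. An 18-h broth culture was inoculated by loop into nutrient broth and grown 4 h at 37 °C. Stock was serially diluted by 0.5 mL transfers across tubes 1–10, with tube 11 as growth control. About 0.5 mL diluted culture was added per tube, then incubated at 37 °C for 16–18 h. Reference drugs: nitrofurazone for bacteria, fluconazole for Candida.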

[2] = test system: Escherichia coli; assay: Antimicrobial activity against sEscherichia coli ATCC 25922 after 16 to 18 hrs by serial dilution method; how it was run: as §1
[3] = test system: Pseudomonas aeruginosa; assay: Antimicrobial activity against sPseudomonas aeruginosa ATCC 27853 after 16 to 18 hrs by serial dilution method; how it was run: as §1
[4] = test system: Bacillus subtilis; assay: Antimicrobial activity against Bacillus subtilis after 16 to 18 hrs by serial dilution method; how it was run: as §1
[5] = test system: Candida albicans; assay: Antimicrobial activity against Candida albicans NCIM 3100 after 16 to 18 hrs by serial dilution method; how it was run: as §1

Compound | MIC [1] | MIC [2] | MIC [3] | MIC [4] | MIC [5]
Cc1ccc(-n2cc(C(=O)c3ccccc3)c(-c3ccc([N+](=O)[O-])s3)n2)cc1 | 0.25 µg/mL (≈ 0.642 µM) | 0.25 µg/mL (≈ 0.642 µM) | 0.25 µg/mL (≈ 0.642 µM) | 0.25 µg/mL (≈ 0.642 µM) | 0.25 µg/mL (≈ 0.642 µM)
Cc1ccc(-n2cc(C(=O)c3ccc(Cl)cc3)c(-c3ccc([N+](=O)[O-])s3)n2)cc1 | 0.125 µg/mL (≈ 0.295 µM) | 0.125 µg/mL (≈ 0.295 µM) | 0.125 µg/mL (≈ 0.295 µM) | 0.125 µg/mL (≈ 0.295 µM) | 0.125 µg/mL (≈ 0.295 µM)
COc1ccc(C(=O)c2cn(-c3ccccc3)nc2-c2ccc([N+](=O)[O-])s2)cc1 | 0.25 µg/mL (≈ 0.617 µM) | 0.25 µg/mL (≈ 0.617 µM) | 0.25 µg/mL (≈ 0.617 µM) | 0.25 µg/mL (≈ 0.617 µM) | 0.25 µg/mL (≈ 0.617 µM)
Cc1ccc(C(=O)c2cn(-c3ccc(C)cc3)nc2-c2ccc([N+](=O)[O-])s2)cc1 | 0.125 µg/mL (≈ 0.31 µM) | 0.125 µg/mL (≈ 0.31 µM) | 0.125 µg/mL (≈ 0.31 µM) | 0.125 µg/mL (≈ 0.31 µM) | 0.125 µg/mL (≈ 0.31 µM)
OC(Cn1cncn1)(Cn1cncn1)c1ccc(F)cc1F [FLUCONAZOLE] |  |  |  |  | 0.25 µg/mL (≈ 0.816 µM)
O=C(c1ccc(Cl)cc1)c1cn(-c2ccccc2)nc1-c1ccc([N+](=O)[O-])s1 | 0.125 µg/mL (≈ 0.305 µM) | 0.125 µg/mL (≈ 0.305 µM) | 0.125 µg/mL (≈ 0.305 µM) | 0.125 µg/mL (≈ 0.305 µM) | 0.125 µg/mL (≈ 0.305 µM)
COc1ccc(-n2cc(C(=O)c3ccc(C)cc3)c(-c3ccc([N+](=O)[O-])s3)n2)cc1 | 0.25 µg/mL (≈ 0.596 µM) | 0.25 µg/mL (≈ 0.596 µM) | 0.25 µg/mL (≈ 0.596 µM) | 0.25 µg/mL (≈ 0.596 µM) | 0.25 µg/mL (≈ 0.596 µM)
O=C(c1ccccc1)c1cn(-c2ccccc2)nc1-c1ccc([N+](=O)[O-])s1 | 0.25 µg/mL (≈ 0.666 µM) | 0.25 µg/mL (≈ 0.666 µM) | 0.25 µg/mL (≈ 0.666 µM) | 0.25 µg/mL (≈ 0.666 µM) | 0.25 µg/mL (≈ 0.666 µM)
Cc1ccc(C(=O)c2cn(-c3ccccc3)nc2-c2ccc([N+](=O)[O-])s2)cc1 | 0.25 µg/mL (≈ 0.642 µM) | 0.25 µg/mL (≈ 0.642 µM) | 0.25 µg/mL (≈ 0.642 µM) | 0.25 µg/mL (≈ 0.642 µM) | 0.25 µg/mL (≈ 0.642 µM)
NC(=O)N/N=C/c1ccc([N+](=O)[O-])o1 [NITROFURAZONE] | 0.25 µg/mL (≈ 1.26 µM) | 0.25 µg/mL (≈ 1.26 µM) | 0.25 µg/mL (≈ 1.26 µM) | 0.25 µg/mL (≈ 1.26 µM) | 
COc1ccc(-n2cc(C(=O)c3ccc(Cl)cc3)c(-c3ccc([N+](=O)[O-])s3)n2)cc1 | 0.25 µg/mL (≈ 0.568 µM) | 0.25 µg/mL (≈ 0.568 µM) | 0.25 µg/mL (≈ 0.568 µM) | 0.25 µg/mL (≈ 0.568 µM) | 0.125 µg/mL (≈ 0.284 µM)
COc1ccc(-n2cc(C(=O)c3ccccc3)c(-c3ccc([N+](=O)[O-])s3)n2)cc1 | 0.25 µg/mL (≈ 0.617 µM) | 0.25 µg/mL (≈ 0.617 µM) | 0.25 µg/mL (≈ 0.617 µM) | 0.25 µg/mL (≈ 0.617 µM) | 0.25 µg/mL (≈ 0.617 µM)
